Common to all, as to assay type: functional, cell-based
For one assay, the system named is U-251. Put plainly: Antiproliferative activity against human U251 cells after 24 hrs by MTT assay. Conditions: U-251, 24 h. Put shortly:
(§1)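 MTT proliferation assay on HUVECs and on HepG2, A375, U251, B16 and HCT116 cells. Results reported as IC50.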

The test system of a further assay is A-375. Briefly: Antiproliferative activity against human A375 cells after 24 hrs by MTT assay. As to conditions: A-375, 24 h. An outline of the steps:
as §1
Background: Formazan colour is commonly taken as a measure of viable cells.

Assay [1] is described as follows: Antiproliferative activity against human HCT116 cells after 24 hrs by MTT assay. As to conditions: HCT-116, 24 h. Put shortly:
as §1

The next assay deals with HepG2. Briefly: Antiproliferative activity against human HepG2 cells after 24 hrs by MTT assay. As to conditions: HepG2, 24 h. An outline of the steps:
as §1

The subject of the next assay is HUVEC. Put plainly: Antiproliferative activity against HUVEC after 24 hrs by MTT assay. Conditions: Homo sapiens. An outline of the steps: as §1
Another assay relates to B16. Put plainly: Antiproliferative activity against mouse B16 cells after 24 hrs by MTT assay. Conditions: B16, 24 h. Put shortly: as §1

Bounds are passed on as bounds.

A word on the IC50: it is the midpoint of a concentration-inhibition curve.

For the compound `COc1cc(OC)c(-c2coc3cc(OCc4ccccc4F)ccc3c2=O)cc1OC`, the concentration for half-maximal inhibition (IC50) is 2.89 µM in the assay on U-251; 2.1 µM in the assay with A-375; 2.9 µM in assay [1]; 1.28 µM in the assay with HepG2; 4.3 µM in the assay with HUVEC; 1.61 µM in the assay on B16.
As to `CC1(C)C=Cc2c(ccc3c(=O)c(-c4cccc(C=O)c4)coc23)O1`, the concentration for half-maximal inhibition (IC50) (in the assay on U-251; in the assay with A-375; in assay [1]; in the assay with HepG2; with HUVEC; with B16) was over 10 µM throughout.
With `COc1cc(OC)c(-c2coc3cc(OCc4cccc(Cl)c4)ccc3c2=O)cc1OC`, the IC50 is over 10 µM in the assay on U-251; 0.98 µM with A-375; 1.33 µM in assay [1]; 0.75 µM in the assay with HepG2; over 10 µM with HUVEC; 2.28 µM with B16.
Regarding `CC1(C)C=Cc2c(ccc3c(=O)c(-c4ccc(C(F)(F)F)cc4)coc23)O1`, the IC50 with U-251 was 5.85 µM; with A-375, 7.25 µM; in assay [1], 7 µM; in the assay on HepG2, over 10 µM; in the assay with HUVEC, over 10 µM; in the assay with B16, 1.91 µM.
With `COc1cc(OC)c(-c2coc3cc(OCc4cccc(Br)c4)ccc3c2=O)cc1OC`, the IC50 is over 10 µM in the assay with U-251; 1.12 µM in the assay with A-375; 1.2 µM in assay [1]; 0.87 µM in the assay on HepG2; over 10 µM in the assay with HUVEC; 4.4 µM in the assay with B16.
Regarding `COc1cccc(-c2coc3c4c(ccc3c2=O)OC(C)(C)C=C4)c1F`, the IC50 (in the assay with U-251; in the assay with A-375; in assay [1]; with HepG2; in the assay with HUVEC; with B16) was over 10 µM in each case.
On to `COc1ccc(-c2coc3c4c(ccc3c2=O)OC(C)(C)C=C4)c(OC)c1`, for which the IC50 (with U-251; in the assay with A-375; in assay [1]; with HepG2; with HUVEC; with B16) was over 10 µM in each case.
Consider `COc1cc(OC)c(-c2coc3cc(OCc4ccccc4Cl)ccc3c2=O)cc1OC`, for which the half-inhibitory concentration (IC50) was over 10 µM in the assay with U-251; 2.02 µM in the assay with A-375; 2.45 µM in assay [1]; 1.69 µM in the assay with HepG2; over 10 µM in the assay with HUVEC; 4.18 µM in the assay with B16.
In the case of `COc1cc(OC)c(-c2coc3cc(OCc4ccc([N+](=O)[O-])cc4)ccc3c2=O)cc1OC`, the IC50 was 9.4 µM in the assay with U-251; over 10 µM with A-375; over 10 µM in assay [1]; 2.5 µM in the assay with HepG2; over 10 µM in the assay on HUVEC; over 10 µM in the assay on B16.
In the case of `COc1cc(OC)c(-c2coc3cc(OCc4cccc(C(F)(F)F)c4)ccc3c2=O)cc1OC`, the IC50 in the assay on U-251 is over 10 µM; in the assay with A-375 it was 1.14 µM; in assay [1], 3.4 µM; with HepG2, 0.61 µM; in the assay with HUVEC, over 10 µM; with B16, over 10 µM.
With `COc1cc(OC)c(-c2coc3cc(OCc4ccccc4)ccc3c2=O)cc1OC`, the IC50 in the assay with U-251 is 6.75 µM; with A-375 it was 1.64 µM; in assay [1], 2.28 µM; with HepG2, 1.32 µM; in the assay with HUVEC, 9.75 µM; with B16, 2.33 µM.
In the case of `COc1cc(OC)c(-c2coc3cc(OCc4cccc(F)c4)ccc3c2=O)cc1OC`, the IC50 in the assay on U-251 is 3.51 µM; with A-375 it was 1.3 µM; in assay [1], 4.92 µM; in the assay on HepG2 it was 1.23 µM; with HUVEC it was 5.3 µM; in the assay with B16 it was 2.44 µM.
Consider `C#CCOc1ccc2c(=O)c(-c3cc(OC)c(OC)cc3OC)coc2c1`, for which the IC50 in the assay with U-251 is 6.45 µM; in the assay with A-375, 3.68 µM; in assay [1] it was 8.05 µM; in the assay with HepG2, 4.95 µM; with HUVEC, over 10 µM; in the assay with B16 it was 4.5 µM.
On to `CC1(C)C=Cc2c(ccc3c(=O)c(-c4ccc(O)cc4)coc23)O1`, for which the IC50 (with U-251; in the assay on A-375; in assay [1]; with HepG2; with HUVEC; with B16) was over 10 µM in each case.
Turning to `COc1cc(-c2coc3c4c(ccc3c2=O)OC(C)(C)C=C4)cc(OC)c1OC`, the IC50 (in the assay on U-251; with A-375; in assay [1]; in the assay with HepG2; in the assay on HUVEC; in the assay on B16) was over 10 µM throughout.
Regarding `COc1ccc2c(=O)c(-c3cc(OC)c(OC)cc3OC)coc2c1`, the concentration for half-maximal inhibition (IC50) is 9.4 µM in the assay with U-251; 2.64 µM in the assay with A-375; 9.17 µM in assay [1]; 2.04 µM in the assay with HepG2; over 10 µM with HUVEC; 5.2 µM in the assay on B16.
Consider `COc1cc(OC)c(-c2coc3cc(OCc4ccc(Br)cc4)ccc3c2=O)cc1OC`, for which the IC50 in the assay with A-375 was 1 µM; in assay [1], 1.98 µM; with HepG2, 1.05 µM; in the assay on HUVEC, over 10 µM; with B16 it was 1.18 µM.
For the compound `COc1cc(OC)c(-c2coc3cc(OC(=O)Cc4cccc(C(F)(F)F)c4)ccc3c2=O)cc1OC`, the IC50 (in the assay on U-251; in the assay on A-375; in assay [1]; in the assay with HepG2; in the assay with HUVEC; in the assay with B16) was over 10 µM each time.
As for `COc1ccc(-c2coc3c4c(ccc3c2=O)OC(C)(C)C=C4)c(OC)c1OC`, the IC50 (in the assay with U-251; with A-375; in assay [1]; in the assay with HepG2; in the assay with HUVEC; with B16) was over 10 µM in each case.
Consider `COc1cc(OC)c(-c2coc3cc(OCc4ccc(F)cc4)ccc3c2=O)cc1OC`, for which the half-maximal inhibitory concentration (IC50) was 3.2 µM in the assay on U-251; 1.72 µM with A-375; 0.95 µM in assay [1]; 1 µM in the assay with HepG2; over 10 µM in the assay on HUVEC; 1.12 µM in the assay on B16.
In the case of `COc1ccc(-c2coc3c4c(ccc3c2=O)OC(C)(C)C=C4)cc1`, the IC50 (in the assay with U-251; in the assay with A-375; in assay [1]; in the assay on HepG2; in the assay with HUVEC; with B16) was over 10 µM each time.
Regarding `COc1cc(OC)c(-c2coc3cc(OCc4ccccc4Br)ccc3c2=O)cc1OC`, the IC50 was over 10 µM with U-251; 2.85 µM with A-375; 4.55 µM in assay [1]; 2.18 µM with HepG2; over 10 µM in the assay with HUVEC; 8.9 µM with B16.
As for `COc1cc(OC)c(-c2coc3cc(OCc4ccccc4C(F)(F)F)ccc3c2=O)cc1OC`, the half-maximal inhibitory concentration (IC50) in the assay on U-251 was over 10 µM; in the assay on A-375 it was over 10 µM; in assay [1], 4.76 µM; with HepG2, 6.55 µM; in the assay with HUVEC, over 10 µM; in the assay with B16 it was 8.55 µM.
Regarding `COc1cc(OC)c(-c2coc3cc(OCc4ccc(C(F)(F)F)cc4)ccc3c2=O)cc1OC`, the IC50 in the assay on U-251 was 3.75 µM; in the assay on A-375 it was 2.28 µM; in assay [1], 2.44 µM; with HepG2, 0.89 µM; in the assay on HUVEC, over 10 µM; in the assay on B16 it was 5.4 µM.
With `CC1(C)C=Cc2c(ccc3c(=O)c(-c4ccc(C#N)cc4)coc23)O1`, the IC50 (in the assay with U-251; in the assay on A-375; in assay [1]; in the assay on HepG2; with HUVEC; with B16) was over 10 µM throughout.
Regarding `CC1(C)C=Cc2c(ccc3c(=O)c(-c4ccc(Cl)c(C(F)(F)F)c4)coc23)O1`, the IC50 (in the assay on U-251; with A-375; in assay [1]; in the assay on HepG2; in the assay with HUVEC; with B16) was over 10 µM throughout.
As for `COc1cc(OC)c(-c2coc3cc(OCCN4CCOCC4)ccc3c2=O)cc1OC`, the IC50 (in the assay on U-251; with A-375; in assay [1]; in the assay with HepG2; in the assay on HUVEC; in the assay on B16) was over 10 µM each time.
Regarding `CC1(C)C=Cc2c(ccc3c(=O)c(-c4ccc5c(c4)OCO5)coc23)O1`, the IC50 (with U-251; in the assay on A-375; in assay [1]; with HepG2; in the assay with HUVEC; in the assay on B16) was over 10 µM in each case.
For `CC(=O)c1ccc(-c2coc3c4c(ccc3c2=O)OC(C)(C)C=C4)cc1`, the IC50 (in the assay with U-251; in the assay with A-375; in assay [1]; with HepG2; in the assay with HUVEC; in the assay on B16) was over 10 µM throughout.
As to `COc1cc(OC)c(-c2coc3cc(OCc4ccc(C#N)cc4)ccc3c2=O)cc1OC`, the 50% inhibitory concentration (IC50) with U-251 turned out to be 6.18 µM; in the assay with A-375 it was 1.55 µM; in assay [1] it was 4.22 µM; in the assay on HepG2, 4.23 µM; in the assay with B16 it was 7 µM.
`COc1cc(OC)c(-c2coc3cc(OCc4ccc(Cl)cc4)ccc3c2=O)cc1OC`: the IC50 is 0.47 µM in the assay on U-251; 1.02 µM in the assay with A-375; 4.45 µM in assay [1]; 0.94 µM in the assay on HepG2; 4.4 µM in the assay on HUVEC; 2.4 µM with B16.
`COc1ccc(-c2coc3c4c(ccc3c2=O)OC(C)(C)C=C4)cc1OC`: the IC50 (with U-251; with A-375; in assay [1]; in the assay on HepG2; in the assay on HUVEC; with B16) was over 10 µM in each case.
